Data published in ChEMBL document CHEMBL3286203, “Reactive oxygen species (ROS) inducible DNA cross-linking agents and their effect on cancer cells and normal lymphocytes” (J Med Chem, 2014).
Active and inactive are the calls of the source.

Experiments:
SNB-19 [1] = experiment: Cytotoxicity against human SNB19 cells assessed as growth inhibition at 10 uM after 48 hrs by SRB assay; type: functional, cell-based
Outline: (§1)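 NCI-60 DTP human tumour line screen. Cells grown in RPMI 1640 with 5% fetal bovine serum and 2 mM L-glutamine, plated at 5000–40 000 cells/well according to doubling time. Single dose of 10 μM for 48 h at 37 °C, 5% CO2, 95% air, 100% humidity, two plates per line. Read-out is growth percent.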

LOX IMVI = experiment: Cytotoxicity against human LOXIMVI cells assessed as growth inhibition at 10 uM after 48 hrs by SRB assay; type: functional, cell-based
Outline: (§2)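 NCI DTP 60-cell-line screen run at the NCI. Cells were grown in RPMI 1640 with 5% FBS and 2 mM L-glutamine. They were seeded at 5000–40 000 cells/well depending on doubling time and grown in two plates per line. Each was exposed to a single 10 μM dose for 48 h at 37 °C, 5% CO2, 95% air, 100% humidity. Read-out was percent growth.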

Malme-3M = experiment: Cytotoxicity against human MALME-3M cells assessed as growth inhibition at 10 uM after 48 hrs by SRB assay; type: functional, cell-based; outline: as §2
MDA-MB-435 = experiment: Cytotoxicity against human MDA-MB-435 cells assessed as growth inhibition at 10 uM after 48 hrs by SRB assay; type: functional, cell-based
Outline: (§3)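 Single-dose screen run by the NCI Developmental Therapeutics Program (NCI-60). Cells were grown in RPMI 1640 with 5% fetal bovine serum and 2 mM L-glutamine. They were plated at 5000–40 000 cells/well, depending on doubling time. Each line was run in two plates and exposed to 10 μM drug for 48 h at 37 °C, 5% CO2, 100% humidity. Read-out was growth percent.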

UACC-257 = experiment: Cytotoxicity against human UACC257 cells assessed as growth inhibition at 10 uM after 48 hrs by SRB assay; type: functional, cell-based; outline: as §1
UACC-62 = experiment: Cytotoxicity against human UACC62 cells assessed as growth inhibition at 10 uM after 48 hrs by SRB assay; type: functional, cell-based; outline: as §1
OVCAR-5 = experiment: Cytotoxicity against human OVCAR5 cells assessed as growth inhibition at 10 uM after 48 hrs by SRB assay; type: functional, cell-based; outline: as §3
NCI/ADR-RES = experiment: Cytotoxicity against human NCI-ADR-RES cells assessed as growth inhibition at 10 uM after 48 hrs by SRB assay; type: functional, cell-based; outline: as §3
SK-OV-3 = experiment: Cytotoxicity against human SKOV3 cells assessed as growth inhibition at 10 uM after 48 hrs by SRB assay; type: functional, cell-based; outline: as §3
786-0 = experiment: Cytotoxicity against human 786-0 cells assessed as growth inhibition at 10 uM after 48 hrs by SRB assay; type: functional, cell-based; outline: as §2
A498 [2] = experiment: Cytotoxicity against human A498 cells assessed as growth inhibition at 10 uM after 48 hrs by SRB assay; type: functional, cell-based; outline: as §2
SN12C [3] = experiment: Cytotoxicity against human SN12C cells assessed as growth inhibition at 10 uM after 48 hrs by SRB assay; type: functional, cell-based; outline: as §1
TK-10 = experiment: Cytotoxicity against human TK10 cells assessed as growth inhibition at 10 uM after 48 hrs by SRB assay; type: functional, cell-based; outline: as §1
UO-31 = experiment: Cytotoxicity against human UO31 cells assessed as growth inhibition at 10 uM after 48 hrs by SRB assay; type: functional, cell-based; outline: as §1
DU-145 = experiment: Cytotoxicity against human DU145 cells assessed as growth inhibition at 10 uM after 48 hrs by SRB assay; type: functional, cell-based; outline: as §2
Hs-578T = experiment: Cytotoxicity against human Hs578T cells assessed as growth inhibition at 10 uM after 48 hrs by SRB assay; type: functional, cell-based; outline: as §2
BT-549 = experiment: Cytotoxicity against human BT549 cells assessed as growth inhibition at 10 uM after 48 hrs by SRB assay; type: functional, cell-based; outline: as §2
MDA-MB-468 [4] = experiment: Cytotoxicity against human MDA-MB-468 cells assessed as growth inhibition at 10 uM after 48 hrs by SRB assay; type: functional, cell-based; outline: as §3
SNB-19 [5] = experiment: Cytotoxicity against human SNB19 cells after 48 hrs by SRB assay; type: functional; conditions: SNB-19, 48 h
Outline: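 GI50 from the NCI-60 DTP human tumour line screen. Lines grown in RPMI 1640 with 5% fetal bovine serum and 2 mM L-glutamine, plated at 5000–40 000 cells/well according to doubling time. Incubated 48 h at 37 °C, 5% CO2.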

SK-MEL-5 = experiment: Cytotoxicity against human SK-MEL-5 cells after 48 hrs by SRB assay; type: functional; conditions: SK-MEL-5, 48 h
Outline: (§4)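 GI50 from the NCI Developmental Therapeutics Program in vitro human tumor cell screen. Cell lines were maintained in RPMI 1640 with 5% fetal bovine serum and 2 mM L-glutamine. They were seeded at 5000–40 000 cells/well, depending on each line's doubling time, then exposed to drug for 48 h at 37 °C, 5% CO2.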

A498 [6] = experiment: Cytotoxicity against human A498 cells after 48 hrs by SRB assay; type: functional; conditions: A498, 48 h
Outline: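 GI50 was determined in the NCI Developmental Therapeutics Program in vitro 60-line cancer screen. Tumour lines were maintained in RPMI 1640 containing 5% FBS and 2 mM L-glutamine. Cells were inoculated at 5000–40 000 cells/well according to each line's doubling time before drug exposure.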

SN12C [7] = experiment: Cytotoxicity against human SN12C cells after 48 hrs by SRB assay; type: functional; outline: as §4
MDA-MB-468 [8] = experiment: Cytotoxicity against human MDA-MB-468 cells after 48 hrs by SRB assay; type: functional; conditions: MDA-MB-468, 48 h; outline: as §4
NCI-H226 = experiment: Cytotoxicity against human NCI-H226 cells assessed as growth inhibition at 10 uM after 48 hrs by SRB assay; type: functional, cell-based; outline: as §3
NCI-H522 = experiment: Cytotoxicity against human NCI-H522 cells assessed as growth inhibition at 10 uM after 48 hrs by SRB assay; type: functional, cell-based; outline: as §3
KM12 = experiment: Cytotoxicity against human KM12 cells assessed as growth inhibition at 10 uM after 48 hrs by SRB assay; type: functional, cell-based; outline: as §2
SW-620 = experiment: Cytotoxicity against human SW620 cells assessed as growth inhibition at 10 uM after 48 hrs by SRB assay; type: functional, cell-based; outline: as §1
[9] = Induction of [32P]-labeled 49-mer oligonucleotide duplex DNA 12 with GNC sequence at terminus (unknown origin) interstrand cross-linking at 1 mM after 16 hrs by PAGE in presence of H2O2
Outline: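 32P-labelled 12a (1.0 μM) annealed with 1.5 equiv of 12b in 10 mM potassium phosphate pH 7 / 100 mM NaCl (65 °C for 3 min, then slow cooling). Duplex incubated with compound (final 1 μM–5 mM), with or without H2O2, in NaCl and potassium phosphate pH 8 at room temperature for 16 h. Quenched in formamide; 20% denaturing PAGE.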

[10] = Induction of [32P]-labeled 49-mer oligonucleotide duplex DNA 12 interstrand cross-linking (unknown origin) at purine nucleotide site using compound radiolabeled at 5' of 12b in phosphate buffer at pH 7 at 90 degC after 30 mins by PAGE
SR = experiment: Cytotoxicity against human SR cells assessed as growth inhibition at 10 uM after 48 hrs by SRB assay; type: functional, cell-based; outline: as §1
MOLT-4 = experiment: Cytotoxicity against human MOLT4 cells assessed as growth inhibition at 10 uM after 48 hrs by SRB assay; type: functional, cell-based; outline: as §3

CC1(C)OB(c2ccc(N(CCCl)CCOS(C)(=O)=O)cc2)OC1(C)C
4.4 µM: GI50 (SN12C [7])
8.59 µM: GI50 (A498 [6])
1.07 µM: GI50 (MDA-MB-468 [8])
active: growth inhibition (GI) (SNB-19 [1]) | growth inhibition (GI) (LOX IMVI) | growth inhibition (GI) (Malme-3M) | growth inhibition (GI) (MDA-MB-435) | growth inhibition (GI) (UACC-257) | growth inhibition (GI) (UACC-62) | growth inhibition (GI) (OVCAR-5) | growth inhibition (GI) (NCI/ADR-RES) | growth inhibition (GI) (SK-OV-3) | growth inhibition (GI) (786-0) | growth inhibition (GI) (A498 [2]) | growth inhibition (GI) (SN12C [3]) | growth inhibition (GI) (TK-10) | growth inhibition (GI) (UO-31) | growth inhibition (GI) (DU-145) | growth inhibition (GI) (Hs-578T) | growth inhibition (GI) (BT-549) | growth inhibition (GI) (MDA-MB-468 [4]) | growth inhibition (GI) (NCI-H226) | growth inhibition (GI) (NCI-H522) | growth inhibition (GI) (KM12) | growth inhibition (GI) (SW-620) | Activity [10] | growth inhibition (GI) (SR) | growth inhibition (GI) (MOLT-4)
10.2 µM: GI50 (SNB-19 [5])
37%: Activity [9]
12.8 µM: GI50 (SK-MEL-5)
